Bioassay records: PubChem BioAssay, several laboratories
Rows were chosen to be rich in hits. Some 12% of all compounds tested hit in one or more screens of this group.
CHOP inhibitor – inhibitors of CHOP promoter induction, primary screen, cell-based, unfolded protein response, luciferase reporter. hit rate 3.8% among 220,000. CHO-K1 CHOP-promoter luciferase, tunicamycin-induced, 15-18 h. inhibition, % at 10 µM;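 active means compounds that reduced the stress-induced luciferase reporter signal by more than about 70% of percent inhibition, limit read from the data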
Rad51 HR inh – human RAD51 strand exchange inhibitors, primary screen, biochemical, fluorescence; hRad51 DNA strand exchange, fluorescence dequenching; inhibition, % at 10 µM; hit rate 0.085% among 200,000; AID 1385, 2008;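 active means inhibition above 40% at the single screening dose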
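material = hRad51 filaments on single-stranded DNA | timing = filaments 15 min 37 °C, then compound 30 min | signal = FRET fluorescence dequenching, excitation 485 nm, emission 520 nm | benchmarks = control wells and blank wells on each plate | evaluation = percent inhibition relative to plate controls and blanks | compound = 10 µM final, single point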
Wee1 degr inh – Wee1 degradation inhibitors, primary screen, cell-based, HeLa, Wee1K328M-luciferase, luminescence; Wee1-like protein kinase (Homo sapiens), P30291; HeLa Luc-Wee1K328M stability; 100% = proteasome inhibitor MG132 effect; AID 1321, 2008; hit rate 1.2% among 220,000; reporter increase, % at 5 µM;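 active means activation above the mean of all tested compounds plus 3 SD, set per screening run, cut at about 8.8% in these data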;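 further: cells exposed to compound for 20 h before luminescence read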
Target sequence (P30291 whole entry K328M): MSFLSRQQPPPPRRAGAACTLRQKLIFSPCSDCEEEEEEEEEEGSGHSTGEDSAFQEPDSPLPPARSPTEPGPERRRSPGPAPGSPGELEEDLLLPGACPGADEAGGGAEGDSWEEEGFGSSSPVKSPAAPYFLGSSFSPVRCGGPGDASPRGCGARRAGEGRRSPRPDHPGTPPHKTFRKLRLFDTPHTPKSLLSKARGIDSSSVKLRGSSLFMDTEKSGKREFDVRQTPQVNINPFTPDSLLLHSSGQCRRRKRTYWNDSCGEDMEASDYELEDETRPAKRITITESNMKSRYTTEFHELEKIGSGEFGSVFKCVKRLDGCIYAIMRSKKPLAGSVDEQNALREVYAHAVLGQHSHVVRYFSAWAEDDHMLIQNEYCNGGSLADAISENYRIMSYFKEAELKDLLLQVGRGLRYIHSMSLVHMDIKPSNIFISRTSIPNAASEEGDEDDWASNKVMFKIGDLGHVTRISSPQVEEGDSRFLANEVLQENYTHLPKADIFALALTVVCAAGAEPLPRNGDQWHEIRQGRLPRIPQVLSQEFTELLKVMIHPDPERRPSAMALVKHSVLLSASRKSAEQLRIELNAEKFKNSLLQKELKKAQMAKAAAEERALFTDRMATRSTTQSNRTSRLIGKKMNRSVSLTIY
Arbovirus inh – antivirals against arbovirus infection, primary screen, cell-based, full library, 10K replicate subset; arbovirus infection cell-based antiviral screen; inhibition, % at 10 µM; hit rate 0.37% among 200,000; AID 1251, 2008; in the data active means inhibition above about 30%
PKD1 kinase inh – inhibitors of human PKD1 kinase, biochemical, fluorescence polarization; PKD1 kinase fluorescence polarization assay; inhibition, % (no concentration beside the values); hit rate 0.056% among 200,000; AID 797, 2007
Lmaj promast – Leishmania major promastigote growth inhibition, primary screen. inhibition, % at 10 µM. Leishmania major promastigotes, resazurin fluorescence viability. hit rate 9% among 200,000;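 further: promastigotes grown with compound for 44 hours at 28 °C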
Of the large screens only hits and unclear results are named; the others gave an inactive call. Unless noted, no stated cut-off is given here; in the data, active means inhibition above about 50%; inactive means the rest.

CCCCNC(=O)Nc1ncn[nH]1	none (no result: Arbovirus inh, PKD1 kinase inh, Lmaj promast)
Cc1ccc2nc(NC(=O)CSc3nnc(C)c(=O)n3N)sc2c1	Lmaj promast 54
Cc1nn(Cc2ccc(Cl)c(Cl)c2)c(C)c1NC(=O)c1cc(-c2ccco2)on1	CHOP inhibitor 86.5
Cc1ccc(SCC(=O)NCCN2C(=O)CSC2=O)c(C)c1	none
O=C(N/N=C/C1CC2CCC1C2)c1c[nH]c2ccccc12 (stereo unspecified)	none
CC1Oc2cc3oc4c(O)c(O)ccc4c(=O)c3c(O)c2C1(C)C (stereo unspecified)	none (no result: CHOP inhibitor, Wee1 degr inh, Arbovirus inh, PKD1 kinase inh, Lmaj promast)
O=C(Nc1ccc(F)cc1)C1C2CCC3C(CCC21)C3(Cl)Cl (stereo unspecified)	none (no result: Rad51 HR inh, Arbovirus inh, PKD1 kinase inh, Lmaj promast)
CCOC(=O)c1c(-n2c(C)cc(C=O)c2C)sc2c1CCCC2	Lmaj promast 96 (no result: Rad51 HR inh)
CCC(=O)OCCn1c(=O)c2ccccc2c2ccccc2c1=O	none (no result: Rad51 HR inh)
Cc1ccc(NC(=O)CSc2nnc(-c3ccccn3)n2N)c(Br)c1	none (no result: Arbovirus inh, PKD1 kinase inh, Lmaj promast)
COC(=O)c1cccc(NC(=S)N2CCN(c3ccccc3F)CC2)c1	none (no result: Rad51 HR inh)
Cc1c(C(=O)C(=O)NCCCn2ccnc2)c2ccccc2n1C	none (no result: Rad51 HR inh)
O=C1N=C(C=c2ccc(=Cc3[nH]c(=O)[nH]c3O)cc2)C(=O)N1	none (no result: Arbovirus inh, PKD1 kinase inh, Lmaj promast)
O=C(C1CCN(S(=O)(=O)c2cccc3cccnc23)CC1)N1CCN(c2ccccn2)CC1	none (no result: Rad51 HR inh)
COc1ccccc1-c1cc2nc(C)c(CCC(=O)NC(C)CCc3ccco3)c(C)n2n1 (stereo unspecified)	Lmaj promast 98
CC(Sc1ncnc2ccccc12)C(=O)Nc1ccc2c(c1)OCO2 (stereo unspecified)	Lmaj promast 80
Cc1ccc(C(=O)O[C@H](C(=O)O)[C@H](OC(=O)c2ccc(C)cc2)C(=O)O)cc1 (tested in a mixture with another compound)	none (no result: Rad51 HR inh, Wee1 degr inh, Arbovirus inh, PKD1 kinase inh, Lmaj promast)
O=C(NN1c2ccccc2CCc2ccccc21)c1ccccc1Br	CHOP inhibitor 76.3
COc1ccc(CN(C)C(=S)Nc2ccc(Cl)cc2)cc1	none
Cc1ccccc1NC(=O)Cc1nc(CSc2nnc(-c3ccc4c(c3)OCO4)o2)cs1	Lmaj promast 86
Cc1ccccc1NC(=O)N1CCCC(c2nc(-c3ccc(F)cc3)no2)C1 (stereo unspecified)	none
C=CCN(Cc1cn(C)nc1-c1cccc(Cl)c1)C1CCS(=O)(=O)C1 (stereo unspecified)	none
CCN(CC)c1nc(-c2ccccn2)nc(-c2ccccc2)c1C#N	Lmaj promast 71
Cc1ccc(-c2nnc(SCC(=O)N/N=C/c3ccc(C)s3)n2-c2ccc(C)cc2)cc1	CHOP inhibitor 75
Cc1ccc(NC(=O)COc2ccc(Br)cc2CO)cc1	Arbovirus inh 36
CCOC(=O)C1(CCc2ccccc2)CCN(Cc2ccc(O)cc2)CC1	Lmaj promast 95
CCCCNCc1cc(Cl)c(OCCC)c(OCC)c1	Lmaj promast 90
COc1ccc2c(c1)C=C(CN1CCN(C3CCCC3)C(CCO)C1)CO2 (stereo unspecified)	Lmaj promast 87.9
Oc1ccc2ccccc2c1C=NC1CCCCC1	Lmaj promast 62 (no result: Rad51 HR inh)
Cc1cc(/C=N/N2CCN(C)CC2)c(C)n1-c1ccc(Cl)cc1	none (no result: Arbovirus inh, PKD1 kinase inh, Lmaj promast)
O=C(C1CCN(Cc2cc(Cl)ccc2O)CC1)N1CCN(Cc2ccccc2)CC1	Lmaj promast 100 (no result: Rad51 HR inh)
Cc1ccccc1CSCC(=O)c1c(N)n(C)c(=O)n(C)c1=O	none
CC(=O)c1ccc(NC(=O)C(C)Nc2ccc(Cl)cc2)cc1 (stereo unspecified)	none
COc1cc(CCC(=O)Nc2cc(Cl)ccc2N2CCN(C)CC2)cc(OC)c1OC	Wee1 degr inh 9.2
CCOc1cccc(CNCCO)c1OCc1ccc(Cl)cc1	none (no result: Rad51 HR inh)
CN(C)CCCN(C(=O)c1ccco1)c1nc2ccc(Cl)cc2s1	none
CCn1c(CNc2cccc(C(F)(F)F)c2)n[nH]c1=S	none
O=[N+]([O-])c1ccc(-c2cnc(SC(c3ccccc3)c3ccccc3)[nH]2)cc1	CHOP inhibitor 73
Cc1ccc(S(=O)(=O)N(CC(O)CN2CCCC2)c2ccccc2)cc1 (stereo unspecified)	none
CCOP(=O)(OCC)c1nc(-c2ccccc2Cl)oc1N1CCOCC1	none
CC/C(=N\NC(=O)c1ccc2c(c1)OCO2)C12CC3CC(CC(C3)C1)C2	CHOP inhibitor 77, Lmaj promast 99
Cn1c(Cl)c(/C=N/OC(=O)c2ccccc2Cl)c2ccccc21	none (no result: Rad51 HR inh)
O=C(Nc1ccc(-c2csc(Nc3ccccc3)n2)cc1)c1cccc(C(F)(F)F)c1	CHOP inhibitor 90.7 (no result: Wee1 degr inh, Arbovirus inh, PKD1 kinase inh, Lmaj promast)
COC(=O)c1ccc(NC(=O)CNc2ccccc2)cc1	Lmaj promast 76.2
